Data reported in ChEMBL document CHEMBL4043093, “2-Oxo-3, 4-dihydropyrimido[4, 5-d]pyrimidinyl derivatives as new irreversible pan fibroblast growth factor receptor (FGFR) inhibitors” (Eur J Med Chem, 2017).

Experiments:
[1] = biological target: Serine/threonine-protein kinase RIO2 (Homo sapiens) (UniProt Q9BVS4); assay: Inhibition of wild-type human partial length RIOK2 (M1 to D313 residues) expressed in HEK293 cells assessed as residual activity at 1000 nM after 30 mins by Kinomescan method relative to control; format: cell-based
[2] = biological target: cAMP-dependent protein kinase catalytic subunit alpha (Homo sapiens) (UniProt P17612); assay: Inhibition of wild-type human partial length PKAC-alpha (G10 to F351 residues) expressed in Escherichia coli BL21 assessed as residual activity at 1000 nM after 30 mins by Kinomescan method relative to control
[3] = biological target: Receptor tyrosine-protein kinase erbB-2 (Homo sapiens) (UniProt P04626); assay: Inhibition of wild-type human partial length ERBB2 (K646 to V1225 residues) expressed in HEK293 cells assessed as residual activity at 1000 nM after 30 mins by Kinomescan method relative to control; format: cell-based
[4] = biological target: Activated CDC42 kinase 1 (Homo sapiens) (UniProt Q07912); assay: Inhibition of wild-type human partial length TNK2 (S159 to D474 residues) expressed in Escherichia coli BL21 assessed as residual activity at 1000 nM after 30 mins by Kinomescan method relative to control
[5] = biological target: BDNF/NT-3 growth factors receptor (Homo sapiens) (UniProt Q16620); assay: Inhibition of wild-type human partial length TRKB (Q547 to G838 residues) expressed in HEK293 cells assessed as residual activity at 1000 nM after 30 mins by Kinomescan method relative to control; format: cell-based
[6] = tested on: Epidermal growth factor receptor (Homo sapiens), P00533 [UNDEFINED MUTATION]; assay: Inhibition of human partial length EGFR L747-T751del/Sins mutant expressed in Escherichia coli BL21 assessed as residual activity at 1000 nM after 30 mins by Kinomescan method relative to control
Outline: (§1)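 KINOMEscan binding panel of 456 kinases, with the test compound at a single concentration of 1 µM. Read-out is Percent Control.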

[7] = biological target: Mitogen-activated protein kinase kinase kinase 4 (Homo sapiens) (UniProt Q9Y6R4); assay: Inhibition of wild-type human partial length MAP3K4 (G1319 to E1608 residues) expressed in Escherichia coli BL21 assessed as residual activity at 1000 nM after 30 mins by Kinomescan method relative to control
[8] = biological target: Cyclin-dependent kinase 16 (Homo sapiens) (UniProt Q00536); assay: Inhibition of wild-type human partial length PCTK1 (G160 to A474 residues) expressed in HEK293 cells assessed as residual activity at 1000 nM after 30 mins by Kinomescan method relative to control; format: cell-based
[9] = biological target: Ephrin type-B receptor 3 (Homo sapiens) (UniProt P54753); assay: Inhibition of wild-type human partial length EPHB3 (Q599 to T928 residues) expressed in Escherichia coli BL21 assessed as residual activity at 1000 nM after 30 mins by Kinomescan method relative to control
[10] = biological target: Glycogen synthase kinase-3 alpha (Homo sapiens) (UniProt P49840); assay: Inhibition of wild-type human full length GSK3A (M1 to S483 residues) expressed in Escherichia coli BL21 assessed as residual activity at 1000 nM after 30 mins by Kinomescan method relative to control
Outline: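 Single-concentration screen at 1 µM across a 456-kinase KINOMEscan panel. The read-out is Percent Control for each kinase.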

[11] = biological target: Protein kinase C eta type (Homo sapiens) (UniProt P24723); assay: Inhibition of wild-type human partial length PRKCH (S324 to P683 residues) expressed in Escherichia coli BL21 assessed as residual activity at 1000 nM after 30 mins by Kinomescan method relative to control
[12] = biological target: Serine/threonine-protein kinase TNNI3K (Homo sapiens) (UniProt Q59H18); assay: Inhibition of wild-type human full length TNNI3K (M1 to S835 residues) expressed in Escherichia coli BL21 assessed as residual activity at 1000 nM after 30 mins by Kinomescan method relative to control
[13] = biological target: Ephrin type-A receptor 7 (Homo sapiens) (UniProt Q15375); assay: Inhibition of wild-type human partial length EPHA7 (Y608 to S912 residues) expressed in Escherichia coli BL21 assessed as residual activity at 1000 nM after 30 mins by Kinomescan method relative to control
[14] = biological target: Cyclin-dependent kinase-like 2 (Homo sapiens) (UniProt Q92772); assay: Inhibition of wild-type human partial length CDKL2 (M1 to D327 residues) expressed in Escherichia coli BL21 assessed as residual activity at 1000 nM after 30 mins by Kinomescan method relative to control
[15] = tested on: Tyrosine-protein kinase ABL1 (Homo sapiens), P00519 [T315I]; assay: Inhibition of human non-phosphorylated ABL1 T315I mutant (S229 to K512 residues) expressed in HEK293 cells assessed as residual activity at 1000 nM after 30 mins by Kinomescan method relative to control; format: cell-based; outline: as §1
[16] = biological target: Death-associated protein kinase 3 (Homo sapiens) (UniProt O43293); assay: Inhibition of wild-type human partial length DAPK3 (M1 to A277 residues) expressed in Escherichia coli BL21 assessed as residual activity at 1000 nM after 30 mins by Kinomescan method relative to control
[17] = tested on: Phosphatidylinositol 4,5-bisphosphate 3-kinase catalytic subunit alpha isoform (Homo sapiens), P42336 [C420R]; assay: Inhibition of human partial length PIK3CA C420R mutant (R108 to N1068 residues) expressed in HEK293 cells assessed as residual activity at 1000 nM after 30 mins by Kinomescan method relative to control; format: cell-based; outline: as §1
[18] = biological target: High affinity nerve growth factor receptor (Homo sapiens) (UniProt P04629); assay: Inhibition of wild-type human partial length TRKA (G475 to G790 residues) expressed in HEK293 cells assessed as residual activity at 1000 nM after 30 mins by Kinomescan method relative to control; format: cell-based
[19] = biological target: Mitogen-activated protein kinase kinase kinase 15 (Homo sapiens) (UniProt Q6ZN16); assay: Inhibition of wild-type human partial length MAP3K15 (T625 to L932 residues) expressed in HEK293 cells assessed as residual activity at 1000 nM after 30 mins by Kinomescan method relative to control; format: cell-based
[20] = biological target: Ribosomal protein S6 kinase alpha-6 (Homo sapiens) (UniProt Q9UK32); assay: Inhibition of wild-type human partial length N-terminal RSK4 kinase domain 1 (M1 to E397 residues) expressed in HEK293 cells assessed as residual activity at 1000 nM after 30 mins by Kinomescan method relative to control; format: cell-based
[21] = biological target: NUAK family SNF1-like kinase 2 (Homo sapiens) (UniProt Q9H093); assay: Inhibition of wild-type human partial length SNARK (P22 to A333 residues) expressed in HEK293 cells assessed as residual activity at 1000 nM after 30 mins by Kinomescan method relative to control; format: cell-based
Homo sapiens = organism: Homo sapiens; assay: Inhibition of human partial length FLT3 ITD mutant expressed in Escherichia coli BL21 assessed as residual activity at 1000 nM after 30 mins by Kinomescan method relative to control; outline: as §1

Sequence of Serine/threonine-protein kinase TNNI3K (Homo sapiens) (Q59H18 whole entry, the tested form may be a part): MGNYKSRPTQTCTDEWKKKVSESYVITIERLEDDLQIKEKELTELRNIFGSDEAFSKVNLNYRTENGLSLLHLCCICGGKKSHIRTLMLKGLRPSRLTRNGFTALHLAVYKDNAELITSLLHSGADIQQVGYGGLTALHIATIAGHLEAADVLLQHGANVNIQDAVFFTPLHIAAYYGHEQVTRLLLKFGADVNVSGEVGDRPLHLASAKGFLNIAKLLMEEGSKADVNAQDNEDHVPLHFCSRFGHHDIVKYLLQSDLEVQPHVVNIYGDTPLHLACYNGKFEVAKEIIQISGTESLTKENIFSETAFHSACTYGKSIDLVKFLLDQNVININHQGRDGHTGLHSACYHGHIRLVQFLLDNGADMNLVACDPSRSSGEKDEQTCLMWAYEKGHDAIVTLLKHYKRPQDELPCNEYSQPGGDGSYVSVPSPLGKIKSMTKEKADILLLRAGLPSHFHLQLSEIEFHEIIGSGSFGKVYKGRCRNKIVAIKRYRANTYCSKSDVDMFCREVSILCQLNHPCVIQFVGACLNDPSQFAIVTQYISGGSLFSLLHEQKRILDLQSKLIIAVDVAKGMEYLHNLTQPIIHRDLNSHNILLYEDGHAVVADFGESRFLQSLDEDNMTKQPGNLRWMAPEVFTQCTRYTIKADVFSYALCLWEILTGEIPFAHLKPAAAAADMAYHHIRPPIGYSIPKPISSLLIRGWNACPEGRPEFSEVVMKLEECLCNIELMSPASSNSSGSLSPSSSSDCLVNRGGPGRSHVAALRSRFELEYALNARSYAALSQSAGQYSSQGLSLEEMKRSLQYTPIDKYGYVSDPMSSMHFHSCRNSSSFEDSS
Sequence of Ribosomal protein S6 kinase alpha-6 (Homo sapiens) (Q9UK32 whole entry, the tested form may be a part): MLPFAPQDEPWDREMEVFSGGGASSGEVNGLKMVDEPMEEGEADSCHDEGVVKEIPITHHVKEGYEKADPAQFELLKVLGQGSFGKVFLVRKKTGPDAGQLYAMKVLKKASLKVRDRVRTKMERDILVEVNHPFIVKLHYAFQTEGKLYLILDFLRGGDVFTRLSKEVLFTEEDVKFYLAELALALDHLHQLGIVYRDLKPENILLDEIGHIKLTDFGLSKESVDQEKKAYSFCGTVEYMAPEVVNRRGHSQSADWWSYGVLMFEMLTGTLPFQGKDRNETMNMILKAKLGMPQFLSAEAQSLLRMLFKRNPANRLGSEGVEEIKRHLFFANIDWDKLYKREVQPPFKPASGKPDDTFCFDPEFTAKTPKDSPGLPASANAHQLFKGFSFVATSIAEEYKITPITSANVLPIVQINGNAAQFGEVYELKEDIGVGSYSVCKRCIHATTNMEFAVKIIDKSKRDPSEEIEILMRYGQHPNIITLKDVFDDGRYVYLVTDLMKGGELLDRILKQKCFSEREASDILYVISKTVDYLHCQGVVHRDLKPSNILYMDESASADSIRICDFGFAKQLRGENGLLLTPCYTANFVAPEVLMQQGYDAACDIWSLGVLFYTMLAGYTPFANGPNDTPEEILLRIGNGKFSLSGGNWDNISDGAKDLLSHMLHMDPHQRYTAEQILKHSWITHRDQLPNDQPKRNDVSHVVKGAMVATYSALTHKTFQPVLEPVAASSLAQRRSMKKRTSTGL
Sequence of Glycogen synthase kinase-3 alpha (Homo sapiens) (P49840 2-483 limits assumed): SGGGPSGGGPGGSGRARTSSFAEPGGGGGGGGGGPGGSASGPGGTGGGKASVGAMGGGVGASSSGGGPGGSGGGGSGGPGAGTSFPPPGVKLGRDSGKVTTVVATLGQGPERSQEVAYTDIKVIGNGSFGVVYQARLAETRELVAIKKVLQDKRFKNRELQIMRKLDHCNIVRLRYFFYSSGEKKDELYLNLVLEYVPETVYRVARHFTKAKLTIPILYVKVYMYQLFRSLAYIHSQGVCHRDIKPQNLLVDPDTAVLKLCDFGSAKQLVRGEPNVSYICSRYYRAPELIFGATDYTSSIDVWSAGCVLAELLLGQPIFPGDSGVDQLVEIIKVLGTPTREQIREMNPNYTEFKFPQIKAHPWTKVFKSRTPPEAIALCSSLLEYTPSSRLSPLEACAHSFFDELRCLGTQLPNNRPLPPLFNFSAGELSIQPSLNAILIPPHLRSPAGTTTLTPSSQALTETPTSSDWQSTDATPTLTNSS
Sequence of Mitogen-activated protein kinase kinase kinase 4 (Homo sapiens) (Q9Y6R4 whole entry, the tested form may be a part): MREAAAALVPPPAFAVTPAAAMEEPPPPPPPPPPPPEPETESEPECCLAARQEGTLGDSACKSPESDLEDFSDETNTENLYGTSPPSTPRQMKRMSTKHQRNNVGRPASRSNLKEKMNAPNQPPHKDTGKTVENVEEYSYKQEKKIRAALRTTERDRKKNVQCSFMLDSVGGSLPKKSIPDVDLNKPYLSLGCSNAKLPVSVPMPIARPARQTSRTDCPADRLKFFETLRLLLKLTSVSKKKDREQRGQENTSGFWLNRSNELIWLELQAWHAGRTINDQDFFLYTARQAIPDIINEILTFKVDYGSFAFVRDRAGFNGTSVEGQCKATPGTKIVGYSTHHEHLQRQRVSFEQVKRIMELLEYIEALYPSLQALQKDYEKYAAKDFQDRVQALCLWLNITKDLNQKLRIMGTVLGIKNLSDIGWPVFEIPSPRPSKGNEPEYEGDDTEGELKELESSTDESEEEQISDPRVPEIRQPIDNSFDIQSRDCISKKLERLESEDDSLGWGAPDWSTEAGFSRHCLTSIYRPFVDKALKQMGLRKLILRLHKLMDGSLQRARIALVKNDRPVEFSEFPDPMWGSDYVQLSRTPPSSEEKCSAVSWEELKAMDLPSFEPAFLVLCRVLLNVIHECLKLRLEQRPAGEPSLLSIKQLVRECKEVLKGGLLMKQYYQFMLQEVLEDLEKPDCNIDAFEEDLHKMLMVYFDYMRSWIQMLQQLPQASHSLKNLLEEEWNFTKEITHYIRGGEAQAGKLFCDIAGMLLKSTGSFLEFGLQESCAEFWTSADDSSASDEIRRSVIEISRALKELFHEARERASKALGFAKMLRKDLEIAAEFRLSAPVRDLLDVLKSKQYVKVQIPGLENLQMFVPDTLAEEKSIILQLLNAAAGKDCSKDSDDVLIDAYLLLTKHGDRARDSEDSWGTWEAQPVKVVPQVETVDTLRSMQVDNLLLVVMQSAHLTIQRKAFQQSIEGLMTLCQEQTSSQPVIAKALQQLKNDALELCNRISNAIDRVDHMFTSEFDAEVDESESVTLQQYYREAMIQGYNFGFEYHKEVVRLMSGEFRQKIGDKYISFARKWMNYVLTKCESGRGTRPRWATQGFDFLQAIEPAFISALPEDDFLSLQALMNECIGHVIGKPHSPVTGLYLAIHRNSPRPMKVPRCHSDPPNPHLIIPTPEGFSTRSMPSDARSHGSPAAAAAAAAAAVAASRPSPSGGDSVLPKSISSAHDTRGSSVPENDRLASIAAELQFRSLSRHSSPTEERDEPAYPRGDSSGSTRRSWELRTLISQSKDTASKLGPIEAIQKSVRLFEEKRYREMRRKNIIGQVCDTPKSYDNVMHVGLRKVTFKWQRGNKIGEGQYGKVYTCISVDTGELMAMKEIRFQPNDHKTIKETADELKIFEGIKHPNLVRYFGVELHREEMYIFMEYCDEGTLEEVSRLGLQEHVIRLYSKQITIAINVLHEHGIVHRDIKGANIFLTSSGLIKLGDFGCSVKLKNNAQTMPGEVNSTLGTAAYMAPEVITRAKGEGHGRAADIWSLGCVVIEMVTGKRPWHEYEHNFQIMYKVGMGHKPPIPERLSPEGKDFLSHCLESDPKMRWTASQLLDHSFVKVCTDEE
Sequence of Cyclin-dependent kinase 16 (Homo sapiens) (Q00536 whole entry, the tested form may be a part): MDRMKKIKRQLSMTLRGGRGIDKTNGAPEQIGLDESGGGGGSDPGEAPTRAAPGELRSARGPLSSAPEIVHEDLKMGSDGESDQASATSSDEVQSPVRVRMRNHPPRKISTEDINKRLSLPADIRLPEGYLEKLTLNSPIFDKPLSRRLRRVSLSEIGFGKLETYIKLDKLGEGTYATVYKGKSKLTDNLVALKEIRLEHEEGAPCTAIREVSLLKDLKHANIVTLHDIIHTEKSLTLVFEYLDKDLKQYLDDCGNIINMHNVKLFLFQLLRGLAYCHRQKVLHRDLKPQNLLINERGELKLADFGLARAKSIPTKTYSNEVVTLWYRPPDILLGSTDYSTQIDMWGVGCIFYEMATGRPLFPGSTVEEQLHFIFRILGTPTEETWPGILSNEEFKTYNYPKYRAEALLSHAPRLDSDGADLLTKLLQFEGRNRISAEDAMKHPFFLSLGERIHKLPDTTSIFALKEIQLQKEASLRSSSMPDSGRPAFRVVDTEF
Sequence of Death-associated protein kinase 3 (Homo sapiens) (O43293 whole entry, looked up, the tested form may be a part, canonical isoform): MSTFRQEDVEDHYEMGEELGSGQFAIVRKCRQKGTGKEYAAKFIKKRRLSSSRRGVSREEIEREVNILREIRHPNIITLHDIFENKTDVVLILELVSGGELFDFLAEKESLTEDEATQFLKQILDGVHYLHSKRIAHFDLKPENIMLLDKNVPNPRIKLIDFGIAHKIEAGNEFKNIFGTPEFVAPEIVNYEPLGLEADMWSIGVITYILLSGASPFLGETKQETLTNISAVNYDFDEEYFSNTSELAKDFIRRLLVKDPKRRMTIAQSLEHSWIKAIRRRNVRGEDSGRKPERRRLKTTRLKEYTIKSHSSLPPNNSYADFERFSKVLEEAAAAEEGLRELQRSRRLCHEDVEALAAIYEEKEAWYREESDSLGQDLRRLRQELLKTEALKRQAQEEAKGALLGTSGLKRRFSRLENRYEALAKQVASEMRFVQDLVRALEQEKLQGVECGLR

COc1cc(OC)c(Cl)c(N2Cc3cnc(Nc4ccc(F)cc4)nc3N(C3CCN(C(=O)/C=C/CN(C)C)CC3)C2=O)c1Cl
Activity [1]: 100%
Activity [2]: 100%
Activity [3]: 96%
Activity [4]: 100%
Activity [5]: 54%
Activity [6]: 95%
Activity [7]: 46%
Activity [8]: 100%
Activity [9]: 100%
Activity [10]: 100%
Activity [11]: 91%
Activity [12]: 100%
Activity [13]: 99%
Activity [14]: 96%
Activity [15]: 100%
Activity [16]: 100%
Activity [17]: 100%
Activity [18]: 38%
Activity [19]: 100%
Activity [20]: 100%
Activity [21]: 89%
Activity (Homo sapiens): 78%
